# According to ChEMBL document CHEMBL1177846, “Benzylidene/2-chlorobenzylidene hydrazides: synthesis, antimicrobial activity, QSAR studies and antiviral evaluation” (Eur J Med Chem, 2010):
# Calls of active or inactive are those of the source. The rule behind the calls is not given here.
# Legend:
# [1] = tested on: Human alphaherpesvirus 1; assay: Antiviral activity against Herpes simplex virus 1 KOS infected in human HEL cells assessed as inhibition of virus-induced cytopathic effect after 3 days by MTS assay; format: functional, organism-based
# Summary of the method: (§1)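 Confluent cell monolayers were infected with 100 CCID50 of virus and allowed 2 h adsorption at 37 °C. Virus was then removed and serial compound dilutions were added. Cultures were incubated at 37 °C for 3 days, until CPE was complete in the untreated virus control. EC50 was the concentration giving 50% inhibition of virus-induced CPE, by visual score or by MTS formazan cell viability.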
# [2] = tested on: Sindbis virus; assay: Antiviral activity against Simbidis virus infected in african green monkey Vero cells assessed as inhibition of virus-induced cytopathic effect after 3 days by MTS assay; format: functional, organism-based; summary of the method: as §1
# [3] = tested on: Feline coronavirus; assay: Antiviral activity against Feline caronavirus infected in […] cells assessed as inhibition of virus-induced cytopathic effect after 3 days by MTS assay; format: functional, organism-based; summary of the method: as §1
# [4] = tested on: Human alphaherpesvirus 1; assay: Antiviral activity against acyclovir-resistant […] kinase-deficient HSV1 KOS infected in human HEL cells assessed as inhibition of virus-induced cytopathic effect after 3 days by MTS assay; format: functional, organism-based; summary of the method: as §1
# [5] = tested on: Human respirovirus 3; assay: Antiviral activity against Parainfluenza 3 virus infected in african green monkey Vero cells assessed as inhibition of virus-induced cytopathic effect after 3 days by MTS assay; format: functional, organism-based; summary of the method: as §1
# [6] = tested on: Punta Toro virus; assay: Antiviral activity against Punta toro virus infected in african green monkey Vero cells assessed as inhibition of virus-induced cytopathic effect after 3 days by MTS assay; format: functional, organism-based; summary of the method: as §1
# [7] = tested on: Human alphaherpesvirus 2; assay: Antiviral activity against Herpes simplex virus 2 G infected in human HEL cells assessed as inhibition of virus-induced cytopathic effect after 3 days by MTS assay; format: functional, organism-based; settings: strain G; summary of the method: as §1
# [8] = tested on: Aspergillus niger; assay: Antifungal activity against Aspergillus niger after 7 days by serial dilution method; format: functional
# [9] = tested on: Staphylococcus aureus; assay: Antibacterial activity against Staphylococcus aureus after 24 hrs by serial dilution method; format: functional
# [10] = tested on: Vaccinia virus; assay: Antiviral activity against Vaccinia virus infected in human HEL cells assessed as inhibition of virus-induced cytopathic effect after 3 days by MTS assay; format: functional, organism-based; settings: Orthopoxvirus vaccinia; summary of the method: as §1
# [11] = tested on: Felid alphaherpesvirus 1; assay: Antiviral activity against Feline herpesvirus 1 infected in […] cells assessed as inhibition of virus-induced cytopathic effect after 3 days by MTS assay; format: functional, organism-based; summary of the method: as §1
# [12] = tested on: Escherichia coli; assay: Antibacterial activity against Escherichia coli after 24 hrs by serial dilution method; format: functional
# [13] = tested on: Bacillus subtilis; assay: Antibacterial activity against Bacillus subtilis after 24 hrs by serial dilution method; format: functional
# [14] = tested on: Vesicular stomatitis virus; assay: Antiviral activity against VSV infected in human HEL cells assessed as inhibition of virus-induced cytopathic effect after 3 days by MTS assay; format: functional, organism-based; summary of the method: as §1
# [15] = tested on: Influenza A virus; assay: Antiviral activity against influenza A virus H3N2 infected in MDCK cells assessed as inhibition of virus-induced cytopathic effect after 3 days by MTS assay; format: functional, organism-based; summary of the method: as §1
# [16] = tested on: Influenza A virus; assay: Antiviral activity against influenza A virus H1N1 infected in MDCK cells assessed as inhibition of virus-induced cytopathic effect after 3 days by MTS assay; format: functional, organism-based; summary of the method: as §1
# [17] = tested on: Coxsackievirus B4; assay: Antiviral activity against Coxsackie virus B4 infected in african green monkey Vero cells assessed as inhibition of virus-induced cytopathic effect after 3 days by MTS assay; format: functional, organism-based; summary of the method: as §1
# [18] = tested on: Influenza B virus; assay: Antiviral activity against influenza B virus infected in MDCK cells assessed as inhibition of virus-induced cytopathic effect after 3 days by MTS assay; format: functional, organism-based; summary of the method: as §1
# [19] = tested on: Candida albicans; assay: Antifungal activity against Candida albicans after 48 hrs by serial dilution method; format: functional
# Summary of the method: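 Serial compound dilutions in Sabouraud dextrose broth (tube dilution), incubated 37 °C for 48 h. MIC was read as the lowest concentration with no growth.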
# [20] = tested on: Mammalian orthoreovirus 1; assay: Antiviral activity against Reovirus 1 infected in african green monkey Vero cells assessed as inhibition of virus-induced cytopathic effect after 3 days by MTS assay; format: functional, organism-based; summary of the method: as §1
SMILES,inhibition [1],inhibition [2],inhibition [3],inhibition [4],inhibition [5],inhibition [6],inhibition [7],-logMIC [8],MFC [8],MBC [9],inhibition [10],inhibition [11],MBC [12],MBC [13],inhibition [14],inhibition [15],inhibition [16],inhibition [17],inhibition [18],MFC [19],also measured
CCCCCCCCCCCC(=O)N/N=C/c1ccccc1Cl,inactive,inactive,inactive,inactive,inactive,inactive,inactive,1.43,>0.148 uM/ml,>0.148 uM/ml,inactive,inactive,0.009 uM/ml,0.148 uM/ml,inactive,inactive,inactive,inactive,inactive,>0.148 uM/ml,-logMIC [12]: 1.8; inhibition [20]: inactive
O=C(/C=C/c1ccccc1)N/N=C/c1ccccc1,inactive,inactive,inactive,inactive,inactive,inactive,inactive,1.6,>0.2 uM/ml,>0.2 uM/ml,inactive,inactive,0.05 uM/ml,>0.2 uM/ml,inactive,inactive,inactive,inactive,inactive,>0.2 uM/ml,inhibition [20]: inactive
OC(Cn1cncn1)(Cn1cncn1)c1ccc(F)cc1F [FLUCONAZOLE],–,–,–,–,–,–,–,2.64,–,–,–,–,–,–,–,–,–,–,–,–,–
CCCCCCCCCCCCCCCCCC(=O)N/N=C/c1ccccc1Cl,inactive,inactive,inactive,inactive,inactive,inactive,inactive,1.29,0.059 uM/ml,>0.119 uM/ml,inactive,inactive,>0.119 uM/ml,0.029 uM/ml,inactive,inactive,inactive,inactive,inactive,>0.119 uM/ml,-logMIC [9]: 1.53; -logMIC [13]: 1.53; inhibition [20]: inactive
CCCCCCCCCCCCCCCCCC(=O)N/N=C/c1ccccc1,inactive,inactive,inactive,inactive,inactive,inactive,inactive,1.2,0.03 uM/ml,0.129 uM/ml,inactive,inactive,0.064 uM/ml,<0.129 uM/ml,inactive,inactive,inactive,inactive,inactive,<0.129 uM/ml,-logMIC [12]: 1.79; -logMIC [13]: 1.49; -logMIC [19]: 2.09; inhibition [20]: inactive
CCCCCCCCCCCCCCCC(=O)N/N=C/c1ccccc1,inactive,inactive,inactive,inactive,inactive,inactive,inactive,0.86,>0.139 uM/ml,>0.139 uM/ml,inactive,inactive,>0.139 uM/ml,0.139 uM/ml,inactive,inactive,inactive,inactive,inactive,>0.139 uM/ml,inhibition [20]: inactive
O=C(N/N=C/c1ccccc1Cl)c1cc([N+](=O)[O-])cc([N+](=O)[O-])c1,inactive,inactive,inactive,inactive,inactive,inactive,inactive,1.6,>0.13 uM/ml,>0.13 uM/ml,inactive,inactive,>0.13 uM/ml,0.065 uM/ml,inactive,inactive,inactive,inactive,inactive,>0.13 uM/ml,-logMIC [19]: 2.05; inhibition [20]: inactive
Cc1ccc(C(=O)N/N=C/c2ccccc2Cl)cc1,inactive,inactive,inactive,inactive,inactive,inactive,inactive,1.61,0.183 uM/ml,0.045 uM/ml,inactive,inactive,0.045 uM/ml,0.183 uM/ml,inactive,inactive,inactive,inactive,inactive,>0.183 uM/ml,inhibition [20]: inactive
Cc1ccc(C(=O)N/N=C/c2ccccc2)cc1,inactive,inactive,inactive,inactive,inactive,inactive,inactive,1.88,>0.21 uM/ml,>0.21 uM/ml,inactive,inactive,0.052 uM/ml,0.21 uM/ml,inactive,inactive,inactive,inactive,inactive,>0.21 uM/ml,inhibition [20]: inactive
C/C=C/C=C/C(=O)N/N=C/c1ccccc1Cl,inactive,inactive,inactive,inactive,inactive,inactive,inactive,1.5,>0.201 uM/ml,>0.201 uM/ml,inactive,inactive,0.1 uM/ml,0.05 uM/ml,inactive,inactive,inactive,inactive,inactive,>0.201 uM/ml,inhibition [20]: inactive
Cc1cccc(C(=O)N/N=C/c2ccccc2Cl)c1,inactive,inactive,inactive,inactive,inactive,inactive,inactive,1.51,>0.183 uM/ml,>0.183 uM/ml,inactive,inactive,0.045 uM/ml,0.045 uM/ml,inactive,inactive,inactive,inactive,inactive,>0.183 uM/ml,inhibition [20]: inactive
